Values joined by “and” are separate entries in the source; they are usually repeats but may differ in a detail not shown here. Identical values can stand only once.
Columns and labels:
Rattus norvegicus [1] = assay: In vivo triglyceride lowering activity dosed at 0.10 % of the diet.; assay type: functional
Outline: (§1)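 Normal rats were dosed in the diet. Serum sterol and triglyceride levels were measured and expressed as the mean percent of control values. Significance versus control was reported at p < 0.05, 0.01 and 0.001.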

Rattus norvegicus [2] = assay: In vivo sterol lowering activity at dose of 0.10 % of the diet; assay type: functional; outline: as §1
[3] = target: T1, Sterol O-acyltransferase 1 (Rattus norvegicus) (UniProt O70536); assay: In vitro inhibition of acyl coenzyme A:cholesterol acyltransferase; parameters: concentration or dose not given beside the values; conditions: concentration not given here
T1 sequence (whole entry): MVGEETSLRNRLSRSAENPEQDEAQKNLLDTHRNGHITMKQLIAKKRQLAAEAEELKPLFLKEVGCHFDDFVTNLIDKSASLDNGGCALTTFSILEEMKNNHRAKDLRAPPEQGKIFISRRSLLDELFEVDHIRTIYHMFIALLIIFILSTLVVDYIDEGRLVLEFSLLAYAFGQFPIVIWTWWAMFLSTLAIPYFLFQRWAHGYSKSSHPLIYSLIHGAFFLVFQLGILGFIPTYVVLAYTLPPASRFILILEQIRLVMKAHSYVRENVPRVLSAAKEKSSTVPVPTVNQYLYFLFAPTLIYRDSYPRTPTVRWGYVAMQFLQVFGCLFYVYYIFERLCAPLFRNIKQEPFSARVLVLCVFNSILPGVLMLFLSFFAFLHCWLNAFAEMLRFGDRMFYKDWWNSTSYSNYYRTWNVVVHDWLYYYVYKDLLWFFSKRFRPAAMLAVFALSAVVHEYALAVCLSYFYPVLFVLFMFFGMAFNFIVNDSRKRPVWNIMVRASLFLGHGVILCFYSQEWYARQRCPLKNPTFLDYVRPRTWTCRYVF
Outline: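 Enzyme fatty acyl-CoA:cholesterol acyltransferase (ACAT), assayed in vitro at a single drug concentration of 5.2 μg/mL. The value is the mean percent inhibition of enzyme activity.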

SMILES	serum triglyceride, percent of control (Rattus norvegicus [1])	serum sterol level, percent of control (Rattus norvegicus [2])	inhibition [3]	Diet (Rattus norvegicus [1])
CCCCCCCCCCCCCCCCNc1ccc(C(=O)OC)c(C)c1	<60%	99%	0%	–
CCCCCCCCCCCCCCCCN(C(C)=O)c1ccc(C(=O)OCC(O)CO)cc1 (centres undefined)	110%	106%	0%	–
CCCCCCCCCCCCCCCCNc1ncc(C(=O)OCC)cn1	–	–	13%	–
CCCCCCCCCCCCCCCCN(C(C)=O)c1ccc(CO)cc1	105%	99%	< 22%	–
CCCCCCCCCCCCCCCCNc1csc(C(=O)OCC)c1	–	112%	< 24%	–
CCCCCCCCCCCCCCNc1ccc(C(=O)OCC(O)CO)cc1 (centres undefined)	<47%	<80%	27%	–
CCCCCCCCCCCCCCCCN(CCCCCCCCCCCCCCCC)c1ccc(CCCC(=O)OCC)cc1	90%	103%	18%	–
CCCCCCCCCCCCCCCCN(C(=O)C(F)(F)F)c1ccc(C(=O)NO)cc1	91%	96%	0%	–
CCCCCCCCCCCCCCCCN(C(=O)CCCCCCCCCCCCCCC)c1ccc(C(=O)OCC(O)CO)cc1 (centres undefined)	72%	99%	14%	–
CCCCCCCCCCCCCCCCNc1ccc(C(=O)OCC)cc1F	74%	105%	5%	–
CCCCCCCCCCCCCCCCN(C(=O)C(F)(F)F)c1ccc(C(=O)Nc2ccc(C(=O)OCC)cc2)cc1	<69%	95%	< 25%	–
CCCCCCCCCCCCCCCCNc1ccc(C(=O)N2CCCCC2)cc1	<61%	83%	< 55%	–
CCCCCCCCCCCCCCCCNc1ccc(C(=O)OCC)c(F)c1	<68%	90%	–	–
CCCCCCCCCCCCCCCCNc1ccc(C(O)C(N)=O)cc1 (centres undefined)	57%	94%	34%	–
CCCCCCCCCCCCCCCCNc1ccc(C(=O)OCC(COC(=O)CCCCCCCCCCCCCCC)OC(=O)CCCCCCCCCCCCCCC)cc1 (centres undefined)	75%	<80%	4%	–
CCCCCCCCCCCCCCCCNc1ccc(C#N)cc1	–	–	8% and < 30%	–
CCCCCCCCCCCCCCCCNc1ccc(C(=O)OCC2COC(c3ccccc3)O2)cc1 (centres undefined)	<50%	84%	–	–
CCCCCCCCCCCCCCCCNc1ccc(C(=O)OC2CCCCCC2)cc1	84%	<87%	0%	–
CCCCCCCCCCCCCCCCNc1ccc(C(=O)Oc2cccnc2)cc1	–	93%	< 22%	92%
CCCCCCCCCCCCCCCCNc1ccc(CCCC(=O)OCC)cc1	76%	99%	0%	–
CCCCCCCCCCCCCCCCN(C(=O)C(F)(F)F)c1ccc(C(=O)N2CCCCCC2)cc1	<66%	95%	< 75%	–
CCCCCCCCCCCCCCCCNc1csc(C#N)c1	99%	92%	< 41%	–
CCCCCCCCCCCCCCCCNc1ccc(C(=O)OCC(O)COC)cc1 (centres undefined)	<65%	<77%	0%	–

SMILES	serum triglyceride, percent of control (Rattus norvegicus [1])	serum sterol level, percent of control (Rattus norvegicus [2])	inhibition [3]	Diet (Rattus norvegicus [1])
CCCCCCCCCCCCCCCCNc1ccc(SCC(=O)OCC)cc1	126%	99%	13%	–
CCCCCCCCCCCCCCCCN(C(C)=O)c1ccc(C(=O)OCC(COC(C)=O)OC(C)=O)cc1 (centres undefined)	111%	101%	12%	–
CCCCCCCCCCCCCCCCNc1ccc(C(=O)OC/C=C/COC(=O)c2ccc(NCCCCCCCCCCCCCCCC)cc2)cc1	–	91%	10%	–
CCCCCCCCCCCCCCCCNc1ccc(C(C)O)cc1 (centres undefined)	93%	93%	< 33%	–
CCCCCCCCCCCCCCCCNc1ccc(/C=N\N=C(\N)NCc2ccccc2)cc1	<49%	94%	0%	–
CCCCCCCCCCCCCCCCNc1cc(C(=O)OC)cc(C(=O)OC)c1	86%	108%	6%	–
CCCCCCCCCCCCCCCCN(C(C)=O)c1ccc(C(=O)OCC(O)COC(C)=O)cc1 (centres undefined)	113%	97%	4%	–
CCCCCCCCCCCCCCCCNc1ccc(C(=O)Oc2ccc(C(=O)OC(C)(C)C)cc2)cc1	<67%	103%	–	–
CCCCCCCCCCCCCCCCNc1ccc(CO)cc1	–	–	10% and 16%	–
CCCCCCCCCCCCCCCCNc1ccc(C(=O)OCC(O)COCC)cc1 (centres undefined)	<47%	<68%	9%	–
CCCCCCCCCCCCCCCCNc1ccc(C(=O)OCC(COC(C)=O)OC(C)=O)cc1 (centres undefined)	<40%	<66%	22%	–
CCCCCCCCCCCCCCCCNc1ccc(C(=O)OCC2COC(C)(C)O2)cc1 (centres undefined)	<68%	86%	0%	–
CCCCCCCCCCCCCCCCNc1ccc(C(=O)OCC(O)CO)cc1 (centres undefined)	–	–	0%	–
CCCCCCCCCCCCCCCCNc1ccc(C(=O)OCC(COC(=O)c2ccc(NCCCCCCCCCCCCCCCC)cc2)OC(C)=O)cc1	<63%	89%	2%	–
CCCCCCCCCCCCCCCCNc1ccc(C(=O)OC)c(F)c1	79%	99%	< 23%	–
CCCCCCCCCCCCCCCCNc1ccc(C(=O)NS(=O)(=O)c2ccc(C)cc2)cc1	–	–	< 77%	–
CCCCCCCCCCCCCCCCNc1ccc(C(=O)N(C)C)cc1	89%	93%	48%	–
CCCCCCCCCCCCCCCCNc1ccc(-c2nn[nH]n2)cc1	91%	89%	78%	–
CCCCCCCCCCCCCCCCNc1ccc(C#N)cc1.Cl	88%	100%	–	–
CCCCCCCCCCCCCCCCN(CCCCCCCCCCCCCCCC)c1ccc(CCC(=O)OCC)cc1	84%	94%	28%	–
CCCCCCCCCCCCCCCCN(C(=O)C(F)(F)F)c1ccc(C(=O)C(C(=O)OCC)C(=O)OC(C)(C)C)cc1 (centres undefined)	<64%	90%	< 49%	–
CCCCCCCCCCCCCCCCNc1ccc(CO)cc1.Cl	100%	99%	–	–
CCCCCCCCCCCCCCCCN(CC)c1ccc(C(=O)O)cc1	–	–	< 72%	–
